# From ChEMBL document CHEMBL1932942, “Antioxidant properties of 4-quinolones and structurally related flavones” (Bioorg Med Chem, 2012)
# Active and inactive are the calls of the source. The calls are words filed in the database; no cut-off is given here.
# How the values were obtained:
# [1] = Antioxidant activity assessed as trolox equivalents ratio of AAPH-induced peroxyl radical scavenging activity at 0.01 mM by ORAC assay; assay type: functional
# Summary of the method: (§1)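 Peroxyl scavenging in 75 mM potassium phosphate, pH 7.4. Compound in 10% DMSO (final) was mixed with 112 nM fluorescein, and 36 mM AAPH (final) was added. Fluorescence (ex 485/em 530 nm) was read every 5 min for 3 h. AUC was converted to Trolox equivalents against a Trolox curve (0–20 µM, duplicates). DMSO blank was subtracted. Mean of triplicates.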
# [2] = Antioxidant activity assessed as trolox equivalents ratio of AAPH-induced peroxyl radical scavenging activity at 0.001 mM by ORAC assay; assay type: functional; summary of the method: as §1
# [3] = Antioxidant activity assessed as trolox equivalents ratio of AAPH-induced peroxyl radical scavenging activity at 0.1 mM by ORAC assay; assay type: functional; summary of the method: as §1
# [4] = Antioxidant activity assessed as AAPH-induced peroxyl radical scavenging activity at 1 mM by ORAC assay; assay type: functional
# [5] = Antioxidant activity assessed as trolox equivalents ratio of ferric ion reducing activity using fe3+-TPTZ at 0.001 mM by FRAP assay; assay type: functional
# Summary of the method: (§2)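 Compound in 10% DMSO (final) was mixed with FRAP reagent (300 mM acetate buffer pH 3.6, 10 mM TPTZ in 40 mM HCl, 20 mM FeCl3, 10:1:1). Reading at 37 °C, 595 nm, after a 3 min lag, then every 6 min to 33 min. Value at 33 min expressed as percent of the 0.1 mM Trolox standard. DMSO/reagent blank subtracted. Triplicates.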
# [6] = Antioxidant activity assessed as trolox equivalents ratio of ferric ion reducing activity using fe3+-TPTZ at 0.01 mM by FRAP assay; assay type: functional; summary of the method: as §2
# [7] = Antioxidant activity assessed as trolox equivalents ratio of ferric ion reducing activity using fe3+-TPTZ at 0.1 mM by FRAP assay; assay type: functional; summary of the method: as §2
# [8] = Antioxidant activity assessed as ferric ion reducing activity using fe3+-TPTZ at 1 mM by FRAP assay; assay type: functional
# Brain [9] = assay: Antioxidant activity against toxin solution-induced lipid peroxidation in Sprague-Dawley rat brain homogenates assessed as free MDA levels per mg of tissue at 0.001 by TBARS assay; assay type: functional, tissue-based
# Brain [10] = assay: Antioxidant activity against toxin solution-induced lipid peroxidation in Sprague-Dawley rat brain homogenates assessed as free MDA levels per mg of tissue at 0.01 by TBARS assay; assay type: functional, tissue-based
# Summary of the method: (§3)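 Adult Sprague Dawley rat brains (200–250 g) homogenised 10% (w/v) in PBS, pH 7.4. Peroxidation induced with toxin solution (0.5 mM H2O2, 0.488 mM FeCl3, 0.14 mM ascorbic acid, 2:1:1). Compounds given in 10% DMSO final, with a 10% DMSO blank. BHT, TCA and TBA added, then 60 °C incubation, ice cooling and butanol extraction. A530 read; nmol MDA equivalents/mg tissue from a TMP curve.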
# Brain [11] = assay: Antioxidant activity against toxin solution-induced lipid peroxidation in Sprague-Dawley rat brain homogenates assessed as free MDA levels per mg of tissue at 0.1 by TBARS assay; assay type: functional, tissue-based; summary of the method: as §3
# Brain [12] = assay: Antioxidant activity against toxin solution-induced lipid peroxidation in Sprague-Dawley rat brain homogenates assessed as free MDA levels per mg of tissue at 1 by TBARS assay; assay type: functional, tissue-based; summary of the method: as §3
SMILES,Ratio [1],Ratio [2],Ratio [3],Activity [4],Ratio [5],Ratio [6],Ratio [7],Activity [8],Activity (Brain [9]),Activity (Brain [10]),Activity (Brain [11]),Activity (Brain [12]),Activity [3],Ratio [4],Activity [7],Ratio [8]
Oc1ccc2c(O)cc(-c3ccccc3)nc2c1,26.4,15.3,57.5,inactive,-3.48,-1.26,1.41,inactive,inactive,0.69 nmol,0.71 nmol,0.72 nmol,–,–,–,–
Oc1ccnc2ccccc12,–,1.5,–,inactive,2.82,1.69,0.23,inactive,inactive,0.93 nmol,0.92 nmol,0.77 nmol,–,–,–,–
O=c1cc(-c2ccccc2)oc2ccccc12,1.51,–,–,–,0.2,3.73,–,–,inactive,0.78 nmol,0.87 nmol,0.83 nmol,inactive,2.4,inactive,2.72
Oc1ccc2nc(-c3ccccc3)cc(O)c2c1,29,12.3,58.3,inactive,2.14,9.53,58.9,inactive,inactive,0.48 nmol,0.31 nmol,0.05 nmol,–,–,–,–
O=c1cc(-c2ccccc2)oc2ccc(O)cc12,37.1,21.4,59,inactive,1.84,2.47,–,inactive,inactive,0.82 nmol,0.79 nmol,0.63 nmol,–,–,–,–
O=c1cc(-c2ccccc2)oc2cc(O)ccc12,–,–,–,inactive,2.04,2.52,15.1,inactive,inactive,0.42 nmol,0.48 nmol,0.91 nmol,–,–,–,–
Oc1cc(-c2ccccc2)nc2ccccc12,–,–,1.91,inactive,0.53,1.06,4.79,inactive,inactive,0.91 nmol,0.87 nmol,0.87 nmol,–,–,–,–
c1ccc2ncccc2c1,–,1.4,–,inactive,1.97,2.42,0.98,inactive,inactive,0.8 nmol,0.77 nmol,0.73 nmol,–,–,–,–
Oc1cccc2cccnc12,30.5,10.2,55.4,inactive,2.65,3.68,15.4,inactive,inactive,0.93 nmol,0.83 nmol,0.07 nmol,–,–,–,–
Oc1cc(-c2ccccc2)nc2c(O)cccc12,26.1,9.18,65.4,inactive,3.56,25.5,97.7,inactive,inactive,0.58 nmol,0.49 nmol,0.27 nmol,–,–,–,–
